Experimental data as given in paper PMC9040061 (ACS infectious diseases, 2020).
Residue numbers refer to the chain shown, from its start. Values after ≈ are worked out from the molar mass of the structure shown.

Tests used:
[1] = target: recombinant E. faecalis UPPS (EfaUPPS) (Enterococcus faecalis, UniProt Q831K9); assay: UPPS inhibition assay; format: biochemical; conditions: for IC50: EfaUPPS, enzyme-coupled fluorescence assay
[2] = target: recombinant S. aureus UPPS (SauUPPS) (Staphylococcus aureus, UniProt P60477); assay: UPPS inhibition assay; format: biochemical
[3] = target: recombinant E. coli UPPS (EcoUPPS) (Escherichia coli, UniProt P60472); format: biochemical
Chain of recombinant E. coli UPPS (EcoUPPS) (P60472 whole entry): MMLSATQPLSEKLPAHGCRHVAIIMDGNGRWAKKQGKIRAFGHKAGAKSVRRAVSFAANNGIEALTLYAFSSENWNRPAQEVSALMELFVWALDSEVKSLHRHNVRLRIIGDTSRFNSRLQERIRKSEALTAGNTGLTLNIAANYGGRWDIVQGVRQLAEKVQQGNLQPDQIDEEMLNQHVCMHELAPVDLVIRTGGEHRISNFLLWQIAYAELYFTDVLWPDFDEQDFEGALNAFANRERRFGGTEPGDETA

wild-type EfaUPPS = wild-type EfaUPPS (Enterococcus faecalis, UniProt Q831K9); assay: Surface plasmon resonance binding assay; conditions: for Kd: read-out: equilibrium dissociation constant (KD), SPR, wild-type EfaUPPS, one-state binding model
E. coli 70S ribosome = assay: In vitro translation inhibition assay; format: biochemical, Escherichia coli; conditions: read-out: IC50, in vitro translation, PURE system
Escherichia coli BAS 849 = assay: MIC, microtiter broth dilution; format: cell-based; conditions: E. coli BAS 849, deficient outer-membrane structure
In short: (§1)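 MICs were measured by broth microdilution in LB broth against E. coli DH5α, BL21(DE3) and BAS 849, the last an outer-membrane-defective strain with raised permeability. Tetracycline and ampicillin served as reference antibiotics. Values are means of at least three biological replicates.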

normal E. coli species = assay: MIC, microtiter broth dilution; format: cell-based, Escherichia coli
In short: as §1

[4] = system: E. coli BAS 849 transformed with the empty vector pQE80L; assay: In vivo growth inhibition assay on agar; format: cell-based, Escherichia coli; conditions: compound at 8 μg/mL, IPTG 0.5 mM
In short: (§2)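 E. coli BAS 849 carried pQE80L (T5 promoter) either empty or bearing the UPPS gene from E. faecalis ATCC 29212, S. aureus ATCC 29213 or E. coli DH5α. Cultures were spread on LB agar with ampicillin, IPTG and test compound, incubated overnight at 37 °C and scored for growth.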

[5] = system: UPPS-overexpressed E. coli BAS 849; assay: In vivo growth inhibition assay on agar; format: cell-based, Escherichia coli; conditions: overexpression of EfaUPPS, SauUPPS and EcoUPPS; compound at 8 μg/mL; IPTG 0.5 mM
In short: as §2

EfaUPPS M28W mutant [6] = target: T1, EfaUPPS M28W mutant (Enterococcus faecalis, UniProt Q831K9, M34W); assay: Surface plasmon resonance binding assay; conditions: SPR
T1 sequence (Q831K9 1-271 M34W): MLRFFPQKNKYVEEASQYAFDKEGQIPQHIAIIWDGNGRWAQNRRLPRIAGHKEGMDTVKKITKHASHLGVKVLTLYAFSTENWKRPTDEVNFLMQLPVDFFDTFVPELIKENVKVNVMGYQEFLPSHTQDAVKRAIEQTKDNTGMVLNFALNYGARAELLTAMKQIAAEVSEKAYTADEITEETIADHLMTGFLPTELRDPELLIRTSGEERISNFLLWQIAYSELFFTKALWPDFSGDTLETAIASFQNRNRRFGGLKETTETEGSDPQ
In short: (§3)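 Point mutants of E. faecalis UPPS were made by site-directed mutagenesis and purified like wild type (Ni-NTA, then gel filtration). Enzyme (50 μg/mL) was amine-coupled to a carboxymethyl dextran chip. Test compound (0.4–50 μM) in phosphate-buffered saline with 0.005% Tween-20, pH 7.8, was flowed at 25 μL/min: 1.5 min association, 2.5 min dissociation. Reference-cell signal was subtracted, and KD came from a 1:1 model.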

EfaUPPS N31E mutant [7] = target: T2, EfaUPPS N31E mutant (Enterococcus faecalis, UniProt Q831K9, N37E); assay: Surface plasmon resonance binding assay; conditions: SPR
T2 sequence (Q831K9 1-271 N37E): T1 sequence (Q831K9 1-271 M34W) with W34M, N37E
In short: as §3

EfaUPPS M28W mutant [8] = target: T1, EfaUPPS M28W mutant; assay: UPPS inhibition assay, mutant enzyme; format: biochemical; conditions: M28W mutant versus wild-type EfaUPPS
In short: (§4)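 Mutant E. faecalis UPPS was His-tagged in pET28a, expressed in E. coli BL21(DE3) (1 mM IPTG, 16 °C, 16 h) and purified by Ni-NTA and gel filtration. Assays ran 30 min at 37 °C in 100 mM Tris-HCl pH 7.5, 0.5 mM MgCl2, 50 mM KCl, 35 μM IPP, 5 μM FPP, 0.005% Triton X-100, and were EDTA-stopped. Released pyrophosphate was read by coupled fluorescence (316/456 nm). Mutant IC50 was compared with wild type; at least three biological replicates.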

EfaUPPS M28A mutant = assay: UPPS inhibition assay, mutant enzyme; format: biochemical, Enterococcus faecalis; conditions: M28A mutant versus wild-type EfaUPPS
In short: as §4

EfaUPPS M28E mutant = assay: UPPS inhibition assay, mutant enzyme; format: biochemical, Enterococcus faecalis; conditions: M28E mutant versus wild-type EfaUPPS
In short: as §4

EfaUPPS N31E mutant [9] = target: T2, EfaUPPS N31E mutant; assay: UPPS inhibition assay, mutant enzyme; format: biochemical; conditions: N31E mutant versus wild-type EfaUPPS
In short: as §4

EfaUPPS N31F mutant = assay: UPPS inhibition assay, mutant enzyme; format: biochemical, Enterococcus faecalis; conditions: N31F mutant versus wild-type EfaUPPS
In short: as §4

EfaUPPS H46W mutant = assay: UPPS inhibition assay, mutant enzyme; format: biochemical, Enterococcus faecalis; conditions: H46W mutant versus wild-type EfaUPPS
In short: as §4

EfaUPPS W228A mutant = assay: UPPS inhibition assay, mutant enzyme; format: biochemical, Enterococcus faecalis; conditions: W228A mutant versus wild-type EfaUPPS
In short: as §4

EfaUPPS D29A mutant = EfaUPPS D29A mutant (Enterococcus faecalis, UniProt Q831K9, D35A); assay: UPPS inhibition assay, mutant enzyme; format: biochemical
In short: as §4

EfaUPPS R42A mutant = EfaUPPS R42A mutant (Enterococcus faecalis, UniProt Q831K9, R48A); assay: UPPS inhibition assay, mutant enzyme; format: biochemical
In short: as §4

EfaUPPS N31A mutant = EfaUPPS N31A mutant (Enterococcus faecalis, UniProt Q831K9, N37A); assay: UPPS inhibition assay, mutant enzyme; format: biochemical
In short: as §4

EfaUPPS F73S mutant = EfaUPPS F73S mutant (Enterococcus faecalis, UniProt Q831K9, F79S); assay: UPPS inhibition assay, mutant enzyme; format: biochemical
In short: as §4

EfaUPPS S74T mutant = EfaUPPS S74T mutant (Enterococcus faecalis, UniProt Q831K9, S80T); assay: UPPS inhibition assay, mutant enzyme; format: biochemical
In short: as §4

With `CN(C)[C@@H]1C(O)=C(C(N)=O)C(=O)[C@@]2(O)C(O)=C3C(=O)c4c(O)cccc4[C@@](C)(O)[C@H]3C[C@@H]12` [Tet, tetracycline, reference compound] the “IC50 fold higher than that for VirA” value [1] was 12 fold, the “IC50 fold higher than that for VirA” value [2] was 6 fold and the “IC50 fold higher than that for VirA” value [3] was 6 fold. For the same molecule, the SPR binding signals (wild-type EfaUPPS; EfaUPPS) was “cannot detect any binding signals” and the IC50 (E. coli 70S ribosome) was 15 µM.
`COc1cc(O)c2c(O)c3c(c4c2c1[C@]1(C4)C(C)=CCCC1(C)C)[C@H](O)[C@@]1(O)CC(=O)C(C(N)=O)=C(O)[C@@]1(O)C3=O` [VirA, viridicatumtoxin A] was tested, and the MIC (Escherichia coli BAS 849) was 8 mg/L (≈ 14.1 µM), the MIC (normal E. coli species) was greater than 64 mg/L and the IC50 [1] was 1.6 µM. For the same molecule, the IC50 ([2]; SauUPPS) was 4.1 µM, the IC50 ([3]; EcoUPPS) was 3.9 µM and the “growth of E. coli BAS 849” value [4] was “completely inhibited”. The “growth of E. coli BAS 849” value [5] was “rescued the cell growth”, the Kd (wild-type EfaUPPS) was 123 µM and the Kd (EfaUPPS M28W mutant [6]) was 9.8 µM. For the same molecule, the “binding affinity fold higher than the wild-type enzyme” value (EfaUPPS M28W mutant [6]) was “about 12 fold”, the Kd (EfaUPPS N31E mutant [7]) was 322 µM and the “binding affinity decreased, fold, versus wild type” value (EfaUPPS N31E mutant [7]) was “approximately 3 fold”. For the same molecule, the IC50 (E. coli 70S ribosome) was 700 µM, the IC50-MT/IC50-WT (EfaUPPS M28W mutant [8]) was 0.2 and the IC50-MT/IC50-WT (EfaUPPS M28A mutant) was 0.5. For the same molecule, the IC50-MT/IC50-WT (EfaUPPS M28E mutant) was 123.3, the IC50-MT/IC50-WT (EfaUPPS N31E mutant [9]) was 42.4 and the IC50-MT/IC50-WT (EfaUPPS N31F mutant) was 10.7. The IC50-MT/IC50-WT (EfaUPPS H46W mutant) was 4.5, the IC50-MT/IC50-WT (EfaUPPS W228A mutant) was 6.0 and the “susceptibility of mutant compared with wild-type enzyme” value (EfaUPPS D29A mutant) was “more susceptible”. The “susceptibility of mutant compared with wild-type enzyme” value (EfaUPPS R42A mutant) was “more susceptible”, the “change of IC50 of mutant compared with wild-type enzyme” value (“change of IC50 of mutant” for short) (EfaUPPS N31A mutant) was “decreased IC50” and the “change of IC50 of mutant” value (EfaUPPS F73S mutant) was “decreased IC50”. The “change of IC50 of mutant” value (EfaUPPS S74T mutant) was “decreased IC50”.
In the case of viridicatumtoxin B [VirB], the MIC (Escherichia coli BAS 849) is reported as 8 mg/L, the MIC (normal E. coli species) is reported as greater than 64 mg/L and the IC50 [1] is reported as 0.0581 µM. The “growth of E. coli BAS 849” value [4] was “completely inhibited”, the “growth of E. coli BAS 849” value [5] was “rescued the cell growth” and the Kd (wild-type EfaUPPS) was 11.5 µM. The IC50 (E. coli 70S ribosome) was 600 µM.
